ChEMBL document CHEMBL1123250, “Chloroalanyl antibiotic peptides: antagonism of their antimicrobial effects by L-alanine and L-alanyl peptides in gram-negative bacteria” (1986)
Values joined by “and” are separate entries in the source; they are usually repeats but may differ in a detail not shown here. Identical values can stand only once.

Legend:
[1] = target: Alanine racemase, biosynthetic (Escherichia coli K-12) (UniProt P0A6B4); test: (§1) Compound was tested for enzyme activity at a concentration of 100 ug/mL against alanine racemase; per mg of protein
How it was run: (§2)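 E. coli JSR-0 was grown at 37 °C in Davis-Mingioli medium with Met and Pro (50 µg/mL each) and Leu, Ile and Val (100 µg/mL each), plus 5% sucrose or 500 µg/mL L-Ala. Agent was added at about 100 Klett units, with 30 min more shaking. Cells were washed in phosphate/EDTA/PLP buffer pH 8.0 and sonicated. D→L racemase was coupled to L-alanine dehydrogenase (10 mM D-Ala, 5 mM NAD+, CHES pH 9.0, 37 °C), reading NADH at 340 nm.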

[2] = target: Alanine racemase, biosynthetic (Escherichia coli K-12) (UniProt P0A6B4); test: as §1; how it was run: as §2; remark: listed apart in the source
[3] = tested on: Escherichia coli; test: Compound was tested for antibacterial activity at a concentration of 50 ug/mL against Escherichia coli ATCC; format: functional
How it was run: (§3)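 Agar dilution in defined peptide susceptibility agar with L-Ala or L-Ala-L-Ala added at 25, 50, 100 or 500 µg/mL, and peptide in serial 2-fold dilutions. Inocula were grown overnight in the liquid susceptibility medium and diluted to about 1 x 10^7 cfu/mL, then replicator-spotted. Plates were incubated overnight at 37 °C. MIC was the lowest concentration allowing fewer than 10 colonies at 16-18 h.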

[4] = tested on: Escherichia coli; test: Compound was tested for antibacterial activity at a concentration of 50 ug/mL against Escherichia coli JSR-O; format: functional; how it was run: as §3
[5] = tested on: Escherichia coli; test: Compound was tested for antibacterial activity at a concentration of 500 ug/mL against Escherichia coli ATCC; format: functional; how it was run: as §3
[6] = tested on: Escherichia coli; test: Compound was tested for antibacterial activity at a concentration of 500 ug/mL against Escherichia coli JSR-O; format: functional; how it was run: as §3
[7] = tested on: Escherichia coli; test: Compound was tested for antibacterial activity against Escherichia coli; format: functional
How it was run: (§4)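 Agar dilution MIC on defined peptide susceptibility agar. Inoculum made by growing overnight in liquid peptide susceptibility medium, then diluting to about 1 × 10^7 cfu/mL. Applied by Steers replicator to plates carrying serial 2-fold peptide dilutions. Incubated overnight at 37 °C. MIC = lowest concentration allowing growth of fewer than 10 colonies after 16-18 h.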

[8] = tested on: Escherichia coli; test: Compound was tested for antibacterial activity against Escherichia coli JSR-O at a concentration of 25 ug/mL; format: functional; how it was run: as §3
[9] = tested on: Escherichia coli; test: Compound was tested for antibacterial activity at a concentration of 100 ug/mL against Escherichia coli JSR-O; format: functional; how it was run: as §3
[10] = tested on: Escherichia coli; test: (§5) Compound was tested for antibacterial activity at a concentration of 25 ug/mL against Escherichia coli ATCC; format: functional; how it was run: as §3
[11] = tested on: Escherichia coli; test: (§6) Compound was tested for antibacterial activity at a concentration of 25 ug/mL against Escherichia coli JSR-O; format: functional; how it was run: as §3
[12] = tested on: Escherichia coli; test: as §6; format: functional; how it was run: as §3; remark: listed apart in the source
[13] = tested on: Klebsiella aerogenes; test: Compound was tested for antibacterial activity against Enterobacter aerogenes at a concentration of 25 ug/mL; format: functional; how it was run: as §3
[14] = tested on: Klebsiella aerogenes; test: (§7) Compound was tested for antibacterial activity at a concentration of 25 ug/mL against Enterobacter aerogenes; format: functional; how it was run: as §3
[15] = tested on: Klebsiella aerogenes; test: as §7; format: functional; how it was run: as §3; remark: listed apart in the source
[16] = tested on: Klebsiella aerogenes; test: Compound was tested for antibacterial activity at a concentration of 50 ug/mL against Enterobacter aerogenes; format: functional; how it was run: as §3
[17] = tested on: Enterobacter cloacae; test: Compound was tested for antibacterial activity at a concentration of 25 ug/mL against Enterobacter cloacae; format: functional; how it was run: as §3
[18] = tested on: Enterobacter cloacae; test: Compound was tested for antibacterial activity at a concentration of 50 ug/mL against Enterobacter cloacae; format: functional; how it was run: as §3
[19] = tested on: Enterobacter cloacae; test: Compound was tested for antibacterial activity at a concentration of 500 ug/mL against Enterobacter cloacae; format: functional; how it was run: as §3
[20] = tested on: Shigella flexneri; test: Compound was tested for antibacterial activity against Shigella flexneri; format: functional; how it was run: as §4
[21] = tested on: Shigella flexneri; test: Compound was tested for antibacterial activity against Shigella flexneri at a concentration of 25 ug/mL; format: functional; how it was run: as §3
[22] = tested on: Shigella flexneri; test: (§8) Compound was tested for antibacterial activity at a concentration of 25 ug/mL against Shigella flexneri; format: functional; how it was run: as §3
[23] = tested on: Shigella flexneri; test: as §8; format: functional; how it was run: as §3; remark: listed apart in the source
[24] = tested on: Shigella flexneri; test: Compound was tested for antibacterial activity at a concentration of 50 ug/mL against Shigella flexneri; format: functional; how it was run: as §3
[25] = tested on: Shigella flexneri; test: Compound was tested for antibacterial activity at a concentration of 500 ug/mL against Shigella flexneri; format: functional; how it was run: as §3
[26] = tested on: Staphylococcus aureus; test: (§9) Compound was tested for antibacterial activity at a concentration of 25 ug/mL against Staphylococcus aureus; format: functional; how it was run: as §3
[27] = tested on: Staphylococcus aureus; test: as §9; format: functional; how it was run: as §3; remark: listed apart in the source
[28] = tested on: Staphylococcus aureus; test: Compound was tested for antibacterial activity at a concentration of 50 ug/mL against Staphylococcus aureus; format: functional; how it was run: as §3
[29] = tested on: Enterococcus faecalis; test: Compound was tested for antibacterial activity at a concentration of 100 ug/mL against Streptococcus faecalis; format: functional; how it was run: as §3
[30] = tested on: Enterococcus faecalis; test: (§10) Compound was tested for antibacterial activity at a concentration of 25 ug/mL against Streptococcus faecalis; format: functional; how it was run: as §3
[31] = tested on: Enterococcus faecalis; test: as §10; format: functional; how it was run: as §3; remark: listed apart in the source
[32] = tested on: Enterococcus faecalis; test: Compound was tested for antibacterial activity at a concentration of 50 ug/mL against Streptococcus faecalis; format: functional; how it was run: as §3
[33] = tested on: Streptococcus agalactiae; test: Compound was tested for antibacterial activity against Streptococcus agalactiae; format: functional
How it was run: (§11)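 Inoculum made from colonies grown overnight on chocolate or blood agar, resuspended in liquid medium to 10' cfu/mL. Applied by Steers replicator to serial 2-fold peptide dilutions. Incubated overnight at 37 °C under 7% CO2. MIC = lowest concentration giving fewer than 10 colonies at 16-18 h.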

[34] = tested on: Staphylococcus epidermidis; test: Compound was tested for antibacterial activity at a concentration of 50 ug/mL against Staphylococcus epidermidis; format: functional; how it was run: as §3
[35] = tested on: Streptococcus pyogenes; test: Compound was tested for antibacterial activity against Streptococcus pyogenes; format: functional; how it was run: as §11
[36] = tested on: Staphylococcus epidermidis; test: (§12) Compound was tested for antibacterial activity at a concentration of 25 ug/mL against Staphylococcus epidermidis; format: functional; how it was run: as §3
[37] = tested on: Staphylococcus epidermidis; test: as §12; format: functional; how it was run: as §3; remark: listed apart in the source
[38] = tested on: Enterococcus faecalis; test: Compound was tested for antibacterial activity against Streptococcus faecalis at a concentration of 25 ug/mL; format: functional; how it was run: as §3
[39] = tested on: Escherichia coli; test: Compound was tested for enzyme activity at a concentration of 100 ug/mL against transaminase B; per mg of protein
How it was run: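 E. coli JSR-0 was grown at 37 °C in supplemented Davis-Mingioli medium (Met and Pro; Leu, Ile and Val), with sucrose or L-Ala in some cultures. Agent was added at about 100 Klett units and cells harvested after 30 min. The sonicated homogenate was run with Tris pH 7.8, pyridoxal phosphate and α-ketoglutarate; L-valine started transamination at 37 °C. Timed aliquots were derivatised with 2,4-DNPH, and α-ketoisovalerate hydrazone was read at A430 against a standard curve.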

[40] = tested on: Enterococcus faecalis; test: Compound was tested for antibacterial activity at a concentration of 500 ug/mL against Streptococcus faecalis; format: functional; how it was run: as §3
[41] = tested on: Staphylococcus aureus; test: (§13) Compound was tested for antibacterial activity against Staphylococcus aureus at a concentration of 25 ug/mL; format: functional; how it was run: as §3
[42] = tested on: Staphylococcus epidermidis; test: as §13; format: functional; how it was run: as §3
[43] = tested on: Escherichia coli; test: as §5; format: functional; how it was run: as §3; remark: listed apart in the source
[44] = tested on: Klebsiella aerogenes; test: Compound was tested for antibacterial activity at a concentration of 500 ug/mL against Enterobacter aerogenes; format: functional; how it was run: as §3

Alanine racemase, biosynthetic (Escherichia coli K-12), sequence (P0A6B4 whole entry): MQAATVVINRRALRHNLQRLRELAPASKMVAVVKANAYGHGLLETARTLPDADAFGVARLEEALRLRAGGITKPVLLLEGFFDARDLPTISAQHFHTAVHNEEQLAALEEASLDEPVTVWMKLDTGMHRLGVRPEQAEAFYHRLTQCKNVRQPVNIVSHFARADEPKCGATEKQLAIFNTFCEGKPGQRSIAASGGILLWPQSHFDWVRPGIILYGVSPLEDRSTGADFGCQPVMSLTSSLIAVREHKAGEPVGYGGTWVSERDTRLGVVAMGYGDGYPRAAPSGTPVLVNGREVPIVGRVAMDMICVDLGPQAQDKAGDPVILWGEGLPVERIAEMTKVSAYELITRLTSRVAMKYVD

N[C@@H](CCl)C(=O)N[C@@H](CCl)C(=O)O
3.12 µg/mL: MIC [8] | MIC [23] | MIC [35] | MIC [43]
> 100 µg/mL: MIC [3] | MIC [4] | MIC [5] | MIC [6] | MIC [10] | MIC [11] | MIC [14] | MIC [16] | MIC [17] | MIC [18] | MIC [19] | MIC [22] | MIC [24] | MIC [25] | MIC [29] | MIC [30] | MIC [31] | MIC [32] | MIC [38] | MIC [40] | MIC [44]
>100 µg/mL: MIC [9]
12.5 µg/mL: MIC [7] | MIC [15]
6.25 µg/mL: MIC [12] | MIC [13] | MIC [28] | MIC [34]
0.05 µg/mL: MIC [27] | MIC [37] | MIC [41] | MIC [42]
0.13 µM/min and 0.11 µM/min: Activity [39]
0.85 µM/min: Activity [1]
0.19 µM/min: Activity [2]
50 µg/mL: MIC ([9]; Escherichia coli, read-out: MIC)
0.39 µg/mL: MIC [26] | MIC [36]
1.56 µg/mL: MIC [21] | MIC [33]
3.25 µg/mL: MIC [20]
